Like-named read-outs stand apart in the source and are kept apart here.
Key:
[1] = tested on: Eca109 xenograft tumor (FAPα in tumor stroma); assay type: in vivo, BALB/c-nude mice; settings: for AUC of ROC curve, ESCC vs healthy mice: 1 hour urine, n=10 per group
Outline: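 BALB/c-nude mice aged 4–6 weeks were given 5×10⁶ Eca109 cells s.c. and grown 4 weeks to tumours of 100–300 mm³. Tumour-bearing and age-matched healthy mice (n=10 each) were co-injected via the tail vein with probe nanoparticles (100 μL PBS; 100 or 10 nM by peptide) plus control peptide at the same level. Urine was collected at set times, with 1 h urine used for diagnosis. It was stored at −80°C, diluted 1:10–10² in PBS/1% BSA, and run by ELISA in at least duplicate. ROC analysis was applied.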

Eca109 xenograft tumor = experiment: In vivo imaging and biodistribution; design: species or system BALB/c-nude mice; settings: 100 μL, 100 nM by peptide, i.v.; 1 hour postinjection
mouse FAPα protein = molecular target: T1, mouse FAPα protein (Mus musculus, UniProt P97321); experiment: In vitro protease assay with recombinant FAPα; assay type: biochemical; settings: 37°C
T1 sequence (P97321 1-761): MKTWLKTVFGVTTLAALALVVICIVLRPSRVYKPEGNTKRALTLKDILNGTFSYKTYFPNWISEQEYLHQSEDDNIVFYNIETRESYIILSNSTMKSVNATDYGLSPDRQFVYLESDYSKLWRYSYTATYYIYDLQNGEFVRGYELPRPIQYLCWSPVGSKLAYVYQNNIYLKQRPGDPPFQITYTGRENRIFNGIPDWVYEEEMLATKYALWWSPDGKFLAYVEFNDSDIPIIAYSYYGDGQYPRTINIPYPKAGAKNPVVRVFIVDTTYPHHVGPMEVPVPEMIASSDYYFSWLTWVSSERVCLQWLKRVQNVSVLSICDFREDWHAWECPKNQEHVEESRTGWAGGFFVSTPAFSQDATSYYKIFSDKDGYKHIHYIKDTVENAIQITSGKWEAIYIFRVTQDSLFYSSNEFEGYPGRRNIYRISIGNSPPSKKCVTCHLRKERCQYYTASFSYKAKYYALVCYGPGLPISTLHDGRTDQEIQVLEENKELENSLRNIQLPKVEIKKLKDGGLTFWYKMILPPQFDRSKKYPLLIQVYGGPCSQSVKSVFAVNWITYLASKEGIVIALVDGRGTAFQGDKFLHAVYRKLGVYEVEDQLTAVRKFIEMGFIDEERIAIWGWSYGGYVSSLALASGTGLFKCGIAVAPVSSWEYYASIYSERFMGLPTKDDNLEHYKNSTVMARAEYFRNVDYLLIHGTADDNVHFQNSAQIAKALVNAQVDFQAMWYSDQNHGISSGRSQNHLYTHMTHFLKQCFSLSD

## Bio-eGvndneeGffsar-K [5-FAM]-GPGPNQC [marker-MNPs]
[1]; 10 nM group
  Sensitivity: 90%
  Specificity: 97%
  AUC of ROC curve, ESCC vs healthy mice: 0.97
[1]; 100 nM group
  Sensitivity: 100%
  Specificity: 100%
  AUC of ROC curve, ESCC vs healthy mice: 1.0
[1]; 100 nM marker-MNPs i.v., ESCC tumor mice, n=3, ELISA
  Time of peak concentration of cleaved reporter peptide in urine: 60 min
[1]; 100 nM marker-MNPs i.v., ESCC tumor mice, postinjection
  Time at which urinary cleaved reporter dropped to the bottom line: 150 min
[1]; 100 nM marker-MNPs i.v., healthy mice, 0–180 min
  Urine reporter in healthy mice: not detectable
[1]; 1 hour postinjection urine, P<0.0001
  Ratio of reporter to reporter control, ESCC vs healthy mice: significantly higher than in healthy control mice
Eca109 xenograft tumor
  In vivo fluorescence imaging of tumor-bearing mice vs control: strong fluorescent activation in the tumor region and bladder
Mouse FAPα protein; marker-MNPs 10 nM by peptide, recombinant FAPα 0.1–100 pM, 1 hour, ELISA, n=3 per dose
  Level of cleaved reporter peptides with increasing FAPα concentration: elevated levels of cleaved reporter peptides were detected by ELISA with increasing concentration of FAPα
Mouse FAPα protein; marker-MNPs treated with 10 nM FAPα
  Level of cleaved reporter peptides over time: increased over time

— PMC5538687 (International Journal of Nanomedicine, 2017)
